Data reported in ChEMBL document CHEMBL5252537, “Usnic Acid Benzylidene Analogues as Potent Mechanistic Target of Rapamycin Inhibitors for the Control of Breast Malignancies” (J Nat Prod, 2017).
The source made the active and inactive calls. The rule behind the calls is not given here.

How the values were obtained:
MDA-MB-468 = assay: Antiproliferative activity against human MDA-MB-468 cells incubated for 72 hrs by MTT assay; type: functional, cell-based; conditions: MDA-MB-468, 72 h
Outline: (§1)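 Cells seeded at 5 × 10^3/well and allowed to attach overnight, then washed with PBS. Compound diluted from 10 mM DMSO stock into medium (100 ng/mL HGF added for c-Met-expressing cells), in triplicate, 72 h at 37 °C. MTT added for 4 h, formazan dissolved in DMSO, absorbance read at 570 nm. Cell numbers taken from a standard curve; IC50 calculated.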

MDA-MB-231 [1] = assay: Antiproliferative activity against human MDA-MB-231 cells incubated for 72 hrs by MTT assay; type: functional, cell-based; conditions: MDA-MB-231, 72 h; outline: as §1
MDA-MB-231 [2] = assay: Antimigratory activity in human MDA-MB-231 cells assessed as inhibition of cell migration after 23 hrs by scratch wound healing assay; type: functional, cell-based
Outline: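 Cells seeded at 1 × 10^5/well and grown to a confluent monolayer, then scratched with a 200 μL pipet tip. Held 5 h in serum-free medium, then given medium with HGF (100 ng/mL) plus compound or DMSO. Norstictic acid (15 μM) was the positive control. Wound width photographed at 0 h and followed up to 24 h; cells MeOH-fixed. Percent migration from wound thickness versus DMSO wells; IC50 calculated.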

T47D = assay: Antiproliferative activity against human T47D cells incubated for 72 hrs by MTT assay; type: functional, cell-based; outline: as §1
mTORC2 (Homo sapiens) [3] = molecular target: T1, mTORC2 (Homo sapiens) (UniProt P42345+Q6R327+Q9BVC4+Q9BPZ7); assay: Inhibition of mTORC2 in human MCF7 cells assessed as reduction in Akt phosphorylation at Ser473 residue at 15 to 25 uM by Western blot analysis; type: cell-based; conditions: dose 15-25 µM
Outline: (§2)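 Cells seeded at 5 × 10^5 per 100 mm dish and allowed to attach overnight. Treated with compound or DMSO for 72 h (HGF 100 ng/mL added for MDA-MB-231). Lysed in RIPA buffer with protease inhibitors. 30 μg protein run on SDS-PAGE, transferred to PVDF, blocked in 5% BSA/TBST. Primary antibodies overnight at 4 °C, HRP secondary antibodies, chemiluminescent detection.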

MDA-MB-231 [4] = assay: Induction of autophagy in human MDA-MB-231 cells assessed as increase in LC3 level by Western blotting analysis; type: functional, cell-based; conditions: dose 15-25 µM; outline: as §2
SK-BR-3 = assay: Antiproliferative activity against human SK-BR-3 cells incubated for 72 hrs by MTT assay; type: functional, cell-based; conditions: SK-BR-3, 72 h; outline: as §1
BT-474 = assay: Antiproliferative activity against human BT-474 cells incubated for 72 hrs by MTT assay; type: functional, cell-based; conditions: BT-474, 72 h; outline: as §1
[5] = molecular target: Serine/threonine-protein kinase mTOR (Homo sapiens) (UniProt P42345); assay: Inhibition of mTOR in human […] cells assessed as reduction in phosphorylated 4E-BP1 level at 15 to 25 uM by Western blot analysis; type: cell-based; conditions: MCF7, dose 15-25 µM; outline: as §2
MDA-MB-231 [6] = assay: Induction of autophagy in human MDA-MB-231 cells assessed as increase in beclin-1 level by Western blotting analysis; type: functional, cell-based; conditions: dose 15-25 µM; outline: as §2
[7] = molecular target: Serine/threonine-protein kinase mTOR (Homo sapiens) (UniProt P42345); assay: Inhibition of mTOR in human MDA-MB-231 cells assessed as reduction in p-S6K level at 15 to 25 uM by Western blot analysis; type: cell-based; conditions: dose 15-25 µM; outline: as §2
mTORC2 (Homo sapiens) [8] = molecular target: T1, mTORC2 (Homo sapiens); assay: Inhibition of mTORC2 in human MDA-MB-231 cells assessed as reduction in Akt phosphorylation at Ser473 residue at 15 to 25 uM by Western blot analysis; type: cell-based; conditions: dose 15-25 µM; outline: as §2
MDA-MB-231 [9] = assay: Anti-invasive activity in human MDA-MB-231 cells after 24 hrs […]; type: functional, cell-based; conditions: MDA-MB-231, 24 h
[10] = molecular target: Serine/threonine-protein kinase mTOR (Homo sapiens) (UniProt P42345); assay: Inhibition of mTOR in human […] cells assessed as reduction in p-S6K level at 15 to 25 uM by Western blot analysis; type: cell-based; conditions: MCF7, dose 15-25 µM; outline: as §2
MCF7 [11] = assay: Induction of autophagy in human MCF7 cells assessed as increase in beclin-1 level by Western blotting analysis; type: functional, cell-based; conditions: dose 15-25 µM; outline: as §2
[12] = molecular target: Serine/threonine-protein kinase mTOR (Homo sapiens) (UniProt P42345); assay: Inhibition of mTOR in human MDA-MB-231 cells assessed as reduction in phosphorylated 4E-BP1 level at 15 to 25 uM by Western blot analysis; type: cell-based; conditions: dose 15-25 µM; outline: as §2
MCF7 [13] = assay: Induction of autophagy in human MCF7 cells assessed as increase in LC3 level by Western blotting analysis; type: functional, cell-based; conditions: dose 15-25 µM; outline: as §2
MCF7 [14] = assay: Antiproliferative activity against human MCF7 cells incubated for 72 hrs by MTT assay; type: functional, cell-based; conditions: MCF7, 72 h; outline: as §1

IC50 (MDA-MB-468): 13.7 µM
IC50 (MDA-MB-231 [1]): 13.1 µM
IC50 (MDA-MB-231 [2]; MDA-MB-231, 23 h): 13.7 µM
IC50 (T47D): 15.9 µM
inhibition (mTORC2 (Homo sapiens) [3]): Active
IC50 (SK-BR-3): 14.4 µM
IC50 (BT-474): 15.1 µM
inhibition [5]: Active
inhibition [7]: Active
inhibition (mTORC2 (Homo sapiens) [8]): Active
IC50 (MDA-MB-231 [9]): 14.2 µM
inhibition [10]: Active
inhibition [12]: Active
IC50 (MCF7 [14]): 11.2 µM
Compound: CC(=O)C1=C(O)C=C2Oc3c(C(C)=O)c(O)c(C)c(O)c3[C@]2(C)C1=O [(-)-USNIC ACID]
Activity (MDA-MB-231 [2]): Dose-Dependent Effect
Activity (MDA-MB-231 [4]): Dose-Dependent Effect
Activity (MDA-MB-231 [6]): Dose-Dependent Effect
Activity (MCF7 [11]): Dose-Dependent Effect
Activity (MCF7 [13]): Dose-Dependent Effect
